Bioassay records from PubChem BioAssay.
Most compounds without a hit are left out; they make up all but 1.9% or so of the library.
ABHD5-PLIN5 inh = ABHD5-PLIN5 interaction inhibitors, primary screen, cell lysate, split luciferase complementation, luminescence; inhibition, % at 4 µM; Split G. princeps luciferase complementation, 4 h; AID 602281, 2012; 360,000 tested, 0.78% active;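 active means inhibition above the mean inhibition across every tested compound plus 3 SD, cut at about 22% in these data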;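 further: 0% = DMSO only wells and the 100% control is not disclosed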
Target sequence (Q00G26 whole entry, looked up): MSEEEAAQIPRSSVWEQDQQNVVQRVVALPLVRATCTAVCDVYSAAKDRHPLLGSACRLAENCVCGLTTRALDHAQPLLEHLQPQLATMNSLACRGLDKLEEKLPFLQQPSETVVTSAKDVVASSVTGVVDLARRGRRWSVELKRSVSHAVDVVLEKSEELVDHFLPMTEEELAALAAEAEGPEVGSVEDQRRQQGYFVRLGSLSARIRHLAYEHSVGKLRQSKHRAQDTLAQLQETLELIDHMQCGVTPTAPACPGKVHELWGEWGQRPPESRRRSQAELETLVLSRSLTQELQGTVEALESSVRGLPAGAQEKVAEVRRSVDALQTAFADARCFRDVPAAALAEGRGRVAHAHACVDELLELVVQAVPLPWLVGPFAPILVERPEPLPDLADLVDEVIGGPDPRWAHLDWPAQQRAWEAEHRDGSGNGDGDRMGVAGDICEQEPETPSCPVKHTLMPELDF
Target sequence (Q8WTS1 whole entry, looked up): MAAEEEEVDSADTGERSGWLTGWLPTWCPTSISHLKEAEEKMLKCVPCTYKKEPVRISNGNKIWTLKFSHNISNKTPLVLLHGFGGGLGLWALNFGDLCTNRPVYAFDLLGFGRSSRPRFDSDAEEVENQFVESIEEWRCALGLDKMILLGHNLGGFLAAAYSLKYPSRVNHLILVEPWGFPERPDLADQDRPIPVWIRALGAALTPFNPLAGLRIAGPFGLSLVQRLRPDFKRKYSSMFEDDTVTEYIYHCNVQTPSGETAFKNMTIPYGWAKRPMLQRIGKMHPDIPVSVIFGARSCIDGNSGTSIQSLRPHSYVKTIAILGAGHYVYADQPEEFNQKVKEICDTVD
Rpn11 block = Rpn11 (PSMD14) deubiquitinase inhibitors, primary screen, biochemical, fluorescence polarization, uHTS; 26S proteasome non-ATPase regulatory subunit 14 (Homo sapiens), O00487; human 26S proteasome, Ub4-pepOG fluorescence polarization; 20S core pre-blocked with epoxomicin; inhibition, % at 20 µM; 360,000 tested, 0.59% active; AID 588493, 2011;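 active means inhibition at 20 µM, scaled to each plate's controls, above about 33%, limit read from the data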
Xi reactivation = activators of inactive X chromosome reactivation, primary screen, imaging, XiGFP fibroblasts, GFP high-content imaging, set 2; activation, % at 7.58 µM; 360,000 tested, 0.055% active; AID 743238, 2013; XiGFP mouse fibroblasts, % GFP-positive cells imaging, 3 d; cells co-treated with 5-aza-dC sensitizer; scaled so ellipticine positive control = 100%;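 active means mean normalized replicate activation at least 10% and every replicate at or above 10%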;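 further: 0% = median of on-plate neutral control wells and 100% = ellipticine 6 µM median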
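System: 68-5-11 XiGFP fibroblast line | Buffer or medium: DMEM containing 5-aza-dC | Compound: Single point | Times: Compounds 3 days, fix/stain 15 min at room temperature | Benchmarks: Positive control ellipticine, 6 µM final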
Rin1-Abl PPI inh = inhibitors of Rin1-Abl protein binding, primary screen, biochemical, TR-FRET; inhibition, % at 7.35 µM; Tyrosine-protein kinase ABL1 (Homo sapiens) + Ras and Rab interactor 1 (Homo sapiens), …; 360,000 tested, 0.4% active; in the data active means inhibition above about 5%, passing the limit was not always enough
NadD block = inhibitors of S. aureus NadD, primary screen, biochemical, colorimetric, uHTS; 360,000 tested, 0.78% active; inhibition, % at 20 µM; AID 602399, 2012; purified NadD enzyme, colorimetric absorbance read-out; Nicotinate-nucleotide adenylyltransferase NadD (Staphylococcus aureus N315); in the data active means inhibition above about 26%
ABHD5 PLIN5 conf = ABHD5-PLIN5 interaction inhibitors, confirmation, biochemical, luminescence | shares compounds with ABHD5-PLIN5 inh | inhibition, % at 4 µM | 2,200 tested, 67% active | AID 651612, 2012; in the data active means inhibition above about 23%;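 further: 0% = DMSO vehicle wells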
HNF4 split-luc = HNF4 dimerization inhibitors, counter-screen for ABHD5-PLIN5 interaction inhibitor project, biochemical, split-luciferase complementation, luminescence | shares compounds with ABHD5-PLIN5 inh | inhibition, % at 4 µM | 2,200 tested, 77% active;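 active means mean inhibition across replicate wells exceeding the computed hit threshold, cut at about 13% in these data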;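 further: light from luciferase halves that rejoin when HNF4 fusion proteins dimerize; 0% = DMSO only wells and the 100% control is not given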
* hit, by the source's call; . = no result given; ! = not confirmed by another sample.

SMILES | ABHD5-PLIN5 inh | Rpn11 block | Xi reactivation | Rin1-Abl PPI inh | NadD block | ABHD5 PLIN5 conf | HNF4 split-luc
COc1ccc(-n2nnnc2S(=O)(=O)CC(=O)N2CCCCC2)cc1 | 54* | 8 | 0 | -3 | -3 | 75* | 83*
COC(=O)/C=C/S(=O)(=O)c1ccc(NC(C)=O)cc1 | 76* | -2 | . | -4 | 1 | 87* | 107*
C[C@H](CO)N1C[C@H](C)[C@@H](CN(C)S(C)(=O)=O)Oc2cc(C3=CCCC3)ccc2S1(=O)=O | . | . | -1 | . | . | . | .
Cc1[nH]nc(-c2cccnc2)c1N=NN(C)C | 62* | 2 | 0 | -2 | -3 | 73* | 79*
Cc1cccc(NC(=S)NC(=O)/C=C/c2ccco2)c1 | 6 | 36 | 0 | 1 | 3 | . | .
Cc1cc(C)c(NC(=O)CN2CCN3CCCC3C2)c(C)c1 (stereo unspecified) | 32*! | -1 | 0 | 0 | 3 | 33* | 1
COc1ccc(-n2c(=O)cc(N3CC(C)OC(C)C3)[nH]c2=O)cc1 (stereo unspecified) | 37* | 0 | . | 4 | -4 | 1 | -1
COc1ccc(Nc2cccccc2=O)cc1 | 0 | -2 | . | -2 | 1 | . | .
COc1ccccc1C(=O)N1C[C@H]2[C@@H](c3ccccc31)[C@H](CO)N2C(=O)C1CCCC1 | . | . | 0 | . | . | . | .
N#CC1c2ccccc2C=CN1C(=O)N(c1ccccc1)c1ccccc1 (stereo unspecified) | 36* | -2 | 0 | -3 | 8 | 32* | 34*
C=C1C(=O)[C@]23C[C@H]1CCC2[C@@]1(C)C(C[C@@H]3O)[C@](C)(C(=O)OC)CC[C@@H]1OC(C)=O (stereo partly specified) | 78* | -2 | 0 | 6 | -5 | 85* | 109*
O=C(Nc1ccccn1)C1(c2ccccc2)CCCC1 | -1 | 1 | . | -3 | -6 | . | .
Cc1ccccc1-c1nc(CS(=O)CC(=O)NCc2ccccc2)c(C)o1 (stereo unspecified) | -9 | 6 | 0 | 0 | -2 | . | .
O=C(NNC(=O)C1CC1)c1ccccc1[N+](=O)[O-] | 32* | 4 | 0 | 1 | -3 | 8 | 7
C[N+](C)(C)CCC(=O)N1C/C(=C/c2ccccc2)C(=O)/C(=C\c2ccccc2)C1 | 92* | -3 | 0 | -1 | -2 | 100* | 100*
Cc1ccc(S(=O)(=O)N(C)C[C@@H]2OCCCC[C@@H](C)Oc3ccc(NS(C)(=O)=O)cc3C(=O)N([C@@H](C)CO)C[C@H]2C)cc1 | . | . | 0 | . | . | . | .
O=C(C[C@@H]1C[C@@H]2c3cc(NC(=O)NC4CCCC4)ccc3O[C@@H]2[C@H](CO)O1)NCc1ccc(Cl)cc1 | . | . | 0 | . | . | . | .
O=[N+]([O-])c1c(Nc2cccc(O)c2)cc(Cl)c2nonc12 | 52* | -2 | 2 | -3 | 2 | 71* | 95*
CC1=CC(=O)C(Sc2ccc(C)cc2)=CC1=O | 62* | -10 | 6 | -3 | 8 | 60* | 97*
C[C@H]1CN([C@@H](C)CO)C(=O)Cc2cc(NC(=O)CCCCCC(=O)Nc3ccccc3N)ccc2O[C@@H]1CN(C)C(=O)Nc1ccc(C(F)(F)F)cc1 | . | . | -1 | . | . | . | .
Cc1ccc(Oc2c(C(N)=O)cc([N+](=O)[O-])cc2[N+](=O)[O-])cc1 | 63* | -1 | 0 | 1 | -1 | 95* | 74*
Cc1ccc(/C=C2/SC(=S)N(CCCC(=O)Nc3ccc(O)cc3)C2=O)cc1 | 7 | -10 | 0 | 6 | 2 | . | .
O=C1NC(=O)C2(CCc3ccccc32)N1 (stereo unspecified) | 3 | -3 | . | 2 | -1 | . | .
COc1ccc(CNC(=O)c2cccnc2Sc2ccc(Cl)cc2)cc1 | 89* | -4 | . | -12 | -1 | -6 | 10
O=c1[nH]cnc(O)c1C1C=CC=CC=C1 | 50* | 0 | 0 | 2 | 3 | 32* | 49*
SMILES | ABHD5-PLIN5 inh | Rpn11 block | Xi reactivation | Rin1-Abl PPI inh | NadD block | ABHD5 PLIN5 conf | HNF4 split-luc
COCCCNC(=O)C[C@H]1C[C@H](C(=O)N2CCCCC2)[C@@]2(CCc3ccccc3)c3[nH]c4cc(-c5ccco5)ccc4c3CCN2C1=O | 28* | 40 | 0 | -2 | -7 | 12 | 26*
CC[C@H]1C/C=C\C[C@@H](c2ccc(F)cc2)NC(=O)CCC(=O)N1 | . | . | 0 | . | . | . | .
CC[C@@H](C)[C@@H]1CN([C@@H](C)CN2CCC[C@H]2CN2C(N)=NC[C@@H]2Cc2ccccc2)C(=N)N1CCc1ccc(Cl)c(Cl)c1 | 34* | -19 | . | 4 | 4 | 17 | 5
O=C(CC(=O)c1ccccc1)Nc1cccnc1Cl | 27* | 1 | 0 | 0 | 0 | 13 | 18*
C[C@H]1CN([C@@H](C)CO)S(=O)(=O)c2ccc(/C=C/c3ccccc3)cc2O[C@@H]1CN(C)Cc1cncnc1 | . | . | 0 | . | . | . | .
Cc1ccc(NC(=O)N(Cc2cccs2)Cc2cc3cc4c(cc3[nH]c2=O)OCO4)cc1 | . | . | 0 | . | . | . | .
CC1CCN(S(=O)(=O)c2ccc(NC(=O)Cn3nnc(-c4ccccc4F)n3)cc2)CC1 | 26* | 3 | . | -1 | 3 | 41* | 2
Nc1ccccc1SC(CC(=O)c1ccccc1)c1ccc([N+](=O)[O-])cc1 (stereo unspecified) | 71* | 7 | 1 | 4 | 7 | 70* | 85*
CC1CCC/C=C/C(=O)c2c(O)cc(O)cc2CC(=O)O1 (stereo unspecified) | 32* | -5 | . | 1 | 6 | 54* | 70*
COc1ccc(S(=O)(=O)N2CCC3(CC2)CN(C(=O)c2cccnc2)[C@@H](CO)c2c3c3ccc(OC)cc3n2C)cc1 | . | . | 0 | . | . | . | .
Cc1cc([N+](=O)[O-])nn1Cc1ccc(C(=O)N/N=C/c2ccc(O)cc2O)cc1 | 2 | 2 | 0 | -2 | -2 | . | .
CS(=O)(=O)Nc1ccc2c(c1)[C@H]1C[C@@H](CC(=O)NCC3CC3)O[C@H](CO)[C@H]1O2 | . | . | 0 | . | . | . | .
